A3A deaminase: APOBEC3A ssDNA deaminase inhibitors, primary screen, selectivity assay for APOBEC3G inhibitor project, biochemical, FAM/TAMRA oligo cleavage fluorescence | inhibition, % at 20 µM | hit rate 0.41% among 330,000 | DNA dC->dU-editing enzyme APOBEC-3A (Homo sapiens), P31941 | recombinant A3A, FAM/TAMRA ssDNA deamination fluorescence;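 active = at least 40% inhibition at 20 µM here, with at most 30% in a related deaminase screen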;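 also: plate controls were A3A with DMSO for no effect and wells lacking A3A enzyme for full effect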
Target sequence (P31941 whole entry, looked up): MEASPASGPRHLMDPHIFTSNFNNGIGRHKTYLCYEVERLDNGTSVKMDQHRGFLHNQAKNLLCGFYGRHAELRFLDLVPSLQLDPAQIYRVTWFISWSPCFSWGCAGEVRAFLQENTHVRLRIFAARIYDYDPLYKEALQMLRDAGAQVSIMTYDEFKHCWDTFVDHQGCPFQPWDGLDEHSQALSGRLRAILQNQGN
AHR activator: AHR activators, primary screen, cell-based, luminescence, luciferase reporter, human. Aryl hydrocarbon receptor (Homo sapiens), P35869. AHR-responsive luciferase reporter cells. activation, % at 5 µM. hit rate 2.5% among 320,000. AID 2796, 2010; in the data active = activation above about 47%;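 also: 0% = vehicle wells and 100% = reference agonist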
PolyA inhibitor: polyadenylation inhibitors in yeast reporter cells, primary screen, luminescence, S. cerevisiae; S. cerevisiae SKY197-pL101 polyadenylation reporter, beta-gal luminescence; efflux-impaired pdr1/pdr3 knockout yeast; score 100 = 6 SD above DMSO; activity score, % at 12 µM; hit rate 0.02% among 300,000;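 active = lowest replicate activity score at least 50, where 100 means six control SD above control mean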;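 also: yeast exposed to compound for 9 h at 30 °C; higher score means more reporter readthrough which indicates perturbed polyadenylation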
APOBEC3G inh: APOBEC3G DNA deaminase inhibitors, primary screen, biochemical, fluorescence, single-stranded DNA substrate, uHTS | inhibition, % at 20 µM | AID 493012, 2011 | DNA dC->dU-editing enzyme APOBEC-3G (Homo sapiens), Q9HC16 | hit rate 0.28% among 330,000 | recombinant A3G, ssDNA deamination FAM/TAMRA fluorescence;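 active = inhibition of at least 40% at 20 µM, with no more than 30% in the related APOBEC3A deaminase screen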;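 also: plate controls were DMSO wells with A3G for no effect and wells lacking A3G enzyme for full effect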
Arr AP2 block: inhibitors of beta-arrestin/AP2 binding, primary screen, biochemical, GPCR trafficking, flow cytometry | hit rate 0.31% among 340,000 | FITC-arrestin peptide / GST-AP2 beads; AP2 beta2 appendage carries R879A mutation | inhibition, % at 10 µM | AID 504490, 2011 | beta-arrestin 1 C-terminal peptide binding to AP2 beta2-adaptin appendage (human);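 active = inhibition above a set limit, near 3 SD of compounds lacking own fluorescence, cut at about 54% in these data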;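 also: plate controls were DMSO wells for no effect and 5 µM unlabelled arrestin peptide for full effect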
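System: GST-AP2 R879A glutathione beads. Medium: PBS with 0.05% Tween 20 and 0.1% BSA. Also added: FITC-arrestin peptide, 50 nM. Incubation: 12 min plus 1 h, RT. Measured by: high-throughput flow cytometry of beads, ex 488, em 535 nm. Evaluation: percent drop in bead-associated FITC signal.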
UCH37 DUB inh: inhibitors of human UCH37 deubiquitinase, primary screen, biochemical, Ub-AMC cleavage, fluorescence; AID 588478, 2011; inhibition, % (no concentration beside the values); hit rate 0.33% among 330,000; Ubiquitin carboxyl-terminal hydrolase isozyme L5 (Homo sapiens), Q9Y5K5; purified proteasome/UCH37;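 active = mean inhibition over replicate wells above about 20%, limit read from the data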;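 also: 0% = compound-free wells with enzyme and 100% = wells lacking proteasome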
Target sequence (Q9Y5K5 whole entry, looked up): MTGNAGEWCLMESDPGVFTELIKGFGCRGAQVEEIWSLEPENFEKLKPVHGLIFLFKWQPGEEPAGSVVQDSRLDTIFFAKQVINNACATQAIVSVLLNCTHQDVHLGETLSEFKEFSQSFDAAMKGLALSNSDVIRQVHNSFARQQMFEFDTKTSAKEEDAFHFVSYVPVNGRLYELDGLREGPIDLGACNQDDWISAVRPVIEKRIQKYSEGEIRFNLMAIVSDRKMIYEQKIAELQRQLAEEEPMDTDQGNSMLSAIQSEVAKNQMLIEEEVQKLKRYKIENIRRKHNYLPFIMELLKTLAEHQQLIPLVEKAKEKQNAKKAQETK
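assay system = human UCH37 enzyme supplied as purified proteasome complex | amount = proteasome at 0.15 nM in the dispensed enzyme solution | schedule = 30 min compound-proteasome preincubation then 25 min substrate reaction, room temperature | measured by = fluorescence, ex 355 nm, em 460 nm | benchmarks = no-proteasome wells (full inhibition) and compound-free wells (no inhibition)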
Numbers without * were called inactive; i = inactive; nt = no result given. An excerpt weighted towards active compounds, which were near 3.4% of everything screened.

SMILES	A3A deaminase	AHR activator	PolyA inhibitor	APOBEC3G inh	Arr AP2 block	UCH37 DUB inh
CCOc1ccc(C=NNC(=O)Cc2csc(Nc3cccc(C(F)(F)F)c3)n2)cc1	nt	nt	nt	nt	nt	1
C=C(C)CNC(=S)NN=C(C)c1ccc(-n2ccnc2)cc1	nt	nt	nt	nt	nt	3
Cc1nc2c(N=Nc3ccccc3F)c(N)nn2c(N)c1C#N	4	60*	7	2	11	6
CNC(=O)/C(C#N)=C/c1c(N2CCN(c3ccccc3)CC2)nc2c(C)cccn2c1=O	-2	49*	1	-4	0	1
O=C(Nc1ccc(C(F)(F)F)cc1)c1ccc2ncsc2c1	0	42	-7	-3	35	-1
COc1cc2c(cc1NC(=O)C(C)N1CCN(S(=O)(=O)c3ccccc3[N+](=O)[O-])CC1)oc1ccccc12 (stereo not drawn)	-1	42	5	-4	4	3
N#C/C(=C(/O)c1ccco1)c1nc2ccccc2s1	-5	20	22	-6	15	20*
CCn1nnnc1NC(=O)c1ccc2ccccc2c1	0	1	-2	-4	18	1
Cn1c2ccccc2c2cc(C(=O)NNC(=O)CCl)sc21	-5	62*	9	-8	-9	-25
O=C(COC(=O)CNC(=O)c1ccc(Cl)c([N+](=O)[O-])c1)NC(=O)c1ccccc1	-2	57*	2	-9	-20	4
CC(C)C=NNC(=O)c1ccc(Cl)cc1	nt	nt	nt	nt	nt	3
CCN(CC)S(=O)(=O)c1ccc(NN=Cc2cccnc2)nc1	nt	nt	nt	nt	nt	11
COc1cccc(C=NNC(=O)c2ccc(COc3ccc(Cl)cc3Cl)o2)c1	nt	nt	nt	nt	nt	3
Cc1ccc(-c2c(C#N)c(N)n3c(nc4ccccc43)c2C#N)cc1	-5	49*	-1	-9	-3	-32
Cc1ccc(-c2nnc3n2N=C(c2ccc(Br)cc2)CS3)cc1	-4	7	3	-11	3	6
Cc1nnc(NN=Cc2ccc([N+](=O)[O-])cc2)n1N	nt	nt	nt	nt	nt	13
O=C(CC=NOCc1ccc([N+](=O)[O-])cc1)Nc1ccc(F)cc1F	nt	nt	nt	nt	nt	1
CCC1CCCCN1C(=O)COc1cc(=O)n(C)c2ccccc12 (stereo not drawn)	-1	39	5	-8	21	1
Cc1ccc2cccc(NC(=S)NC(=O)c3ccccc3)c2n1	-3	56*	2	-2	22	1
COc1cc2c(cc1NC(=O)COC(=O)[C@@H](NC(=O)c1ccccc1F)C(C)C)oc1ccccc12	-2	59*	-6	-6	-8	3
COCCn1c(C)cc(/C=C2\NC(=S)N(C)C2=O)c1C	-2	57*	-2	-6	-6	10
COc1ccccc1CC(=O)Nc1cccc2ccccc12	2	-1	17	4	2	1
COc1cc2ncnc(NCc3ccc4c(c3)OCO4)c2cc1OC	-1	63*	10	-5	-12	5
O=C(/C=C/c1cccc(Cl)c1)Nc1ncccn1	-1	64*	1	0	-3	4
Fc1ccc(NC(=S)Nc2cccc3cnccc23)cc1	2	11	19	16	-1	1
SMILES	A3A deaminase	AHR activator	PolyA inhibitor	APOBEC3G inh	Arr AP2 block	UCH37 DUB inh
Cc1ccc(Nc2nc(-c3ccncc3)nc3ccccc23)cc1	-2	38	-17	2	4	nt
COc1ccc(-c2oc3ccc(N4CCOCC4)cc3c2C#CC2(O)CCCCC2)cc1	-5	69*	-10	-17	4	-286
Cc1ccc(OCCC(=O)OCC(=O)Nc2ccc3c(c2)OCO3)cc1	-4	2	2	-6	27	-1
CN(C)CCCNc1nc(N)c([N+](=O)[O-])c(NCCO)n1	-4	-2	14	-10	4	17
C/C(=C\C(=O)c1ccccc1)Nc1ccc2c(c1)OCO2	-2	47*	6	5	0	0
O=C(CC(NC(=O)c1ccccc1Cl)c1ccccc1)Nc1ccc2c(c1)OCO2 (stereo not drawn)	6	60*	nt	-4	-3	1
COc1cc2sc(NC(=O)c3ccco3)nc2cc1Cl	5	49*	-2	14	38	-46
CC(=NN1C(C)CCCC1C)c1ccccc1O (stereo not drawn)	nt	nt	nt	nt	nt	3
O=C(Nc1ccc2c(c1)OCO2)c1ccc2nc[nH]c2c1	-2	62*	-3	11	5	1
O=C(CC(=O)NC1CCCCC1)NN=Cc1ccc(Cl)cc1	nt	nt	nt	nt	nt	27*
O=C(Cn1c(NCCCO)nc2ccccc21)c1ccc(Cl)cc1	-5	5	1	-4	9	2
COc1ccc(-c2[nH]ncc2N=Nc2cc(C)cc(C)c2)cc1	-2	66*	-8	-7	28	7
O=C(O)CCCN1C(=O)c2cccc3cccc(c23)C1=O	8	-3	-15	-5	6	nt
COc1ccccc1NC(=O)c1cnc2n(c1=O)CCS2	-1	67*	1	-2	-2	8
CC(=NNC(=S)Nc1cccc(C)c1)c1cc2ccccc2o1	nt	nt	nt	nt	nt	-1
CC(=O)c1cccc(Nc2nc(-c3sc(N)nc3C)cs2)c1	-6	49*	-5	-6	10	5
CCCn1c(NC(=O)c2ccc(C)cc2)nc2ccccc21	-3	49*	-13	-5	8	-24
O=C(Nc1ccccc1C(=O)Nc1ccc2c(c1)OCO2)c1ccco1	1	47*	-1	1	5	2
C[N+]1(CC#CC(O)(c2ccccc2)c2ccccc2)CCCC1	48	5	1	31	9	3
Cc1cccc(NC(=O)COc2ccc(Br)cc2C=NO)c1	nt	nt	nt	nt	nt	4
COc1cccc(C(=O)Nc2nc3ccccc3[nH]2)c1	1	23	-20	3	30	-5
COc1ccc(-c2cc(-c3cc(F)ccc3O)[nH]n2)cc1OC	3	50*	-8	0	-10	0
Brc1ccc(-c2ccc(CNCc3ccccn3)o2)cc1	-1	14	0	-5	8	3
O=C1c2cccc3cccc(c23)C(=O)N1CCN1CCN(C(=S)Nc2ccc(F)cc2)CC1	2	106*	-3	-4	nt	nt
CN(C)C=Nc1ccc2nc3c(cc2c1)[nH]c1ccccc13	6	71*	-36	-3	28	i

Assay outcomes deposited in PubChem BioAssay by several laboratories.
